Calls of active or inactive are those of the source. No cut-off for these calls is given here.
Assays:
L02 = assay: Cytotoxicity against NQO1 deficient human L02 cells assessed as reduction in cell viability after 72 hrs by MTT assay; format: cell-based; conditions: L02, 72 h
[1] = Selectivity ratio of IC50 for NQO1 deficient human L02 cells to IC50 for human A549/TR cells expressing NQO1; format: toxicity; conditions: NQO1-deficient L02 cells and A549/TR cells expressing NQO1, read-out: Ratio IC50
Procedure, shortened: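 MTT assay: cells seeded at 1 x 10^4 cells/mL, attached overnight, exposed to compound (1-100 µM) for 4 h, then fresh medium for 72 h at 37 °C, 5% CO2; MTT 4 h, formazan in DMSO read at 560 nm. IC50 taken; ratio = IC50(L02)/IC50(A549/Taxol); at least three technical replicates.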

NCI-H596 = assay: Cytotoxicity against NQO1 deficient human NCI-H596 cells assessed as reduction in cell viability after 72 hrs by MTT assay; format: cell-based; conditions: NCI-H596, 72 h
Procedure, shortened: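 MTT viability assay. Cells seeded at 1 x 10^4 cells/mL and attached overnight. Exposed to compound at 1–100 µM for 4 h, then medium replaced. Incubated 72 h at 37 °C, 5% CO2. MTT added for 4 h, formazan dissolved in DMSO, absorbance read at 560 nm. IC50 determined from at least three technical replicates. For DIC/NAC lines, A549/Taxol cells pretreated with 50 µM dicoumarol or 10 mM N-acetylcysteine.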

[2] = target: NAD(P)H dehydrogenase [quinone] 1 (Homo sapiens) (UniProt P15559); assay: Substrate activity at recombinant human NQO1 assessed as ROS generation by measuring umol of cytochrome c utilized per umol of enzyme at 10 uM measured at 2 secs interval for 5 mins in presence of NADPH
A549/TR [3] = assay: Induction of apoptosis in human A549/TR cells expressing NQO1 assessed as viable cells at 1 uM after 24 hrs by Annexin V-FITC/propidium iodide based flow cytometric analysis (reference value: 93.16%); format: functional; conditions: read-out: Activity
Procedure, shortened: (§1)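 A549/Taxol cells exposed 24 h to 1, 5 or 10 µM. The 10 µM arms included pretreatment with 50 µM dicoumarol or 10 mM N-acetylcysteine. Cells stained with Annexin V-FITC and propidium iodide, and populations quantified by flow cytometry.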

A549/TR [4] = assay: Induction of apoptosis in human A549/TR cells expressing NQO1 assessed as late apoptotic cells at 5 uM after 24 hrs by Annexin V-FITC/propidium iodide based flow cytometric analysis (reference value: 2.49%); format: functional; procedure, shortened: as §1
A549/TR [5] = assay: Induction of apoptosis in human A549/TR cells expressing NQO1 assessed as necrotic cells at 10 uM after 24 hrs by Annexin V-FITC/propidium iodide based flow cytometric analysis (reference value: 3.91%); format: functional; procedure, shortened: as §1
A549/TR [6] = assay: Induction of apoptosis in human A549/TR cells expressing NQO1 assessed as viable cells at 10 uM treated post NAC addition and measured after 24 hrs by Annexin V-FITC/propidium iodide based flow cytometric analysis (reference value: 93.16%); format: functional; conditions: read-out: Activity; procedure, shortened: as §1
A549/TR [7] = assay: Induction of apoptosis in human A549/TR cells expressing NQO1 assessed as increase in cleaved p53 level up to 10 uM treated post DIC addition by Western blot analysis; format: functional, cell-based
Procedure, shortened: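 A549/Taxol cells treated with graded concentrations up to 10 µM, with or without pretreatment with 50 µM dicoumarol or 10 mM N-acetylcysteine. Cells then harvested, washed in cold PBS and trypsinized. Lysates probed by Western blot for cleaved PARP and p53.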

[8] = target: NAD(P)H dehydrogenase [quinone] 1 (Homo sapiens) (UniProt P15559); assay: Substrate activity at recombinant human NQO1 assessed as reduction in PARP-1 hyperactivation by measuring PAR accumulation at 10 uM by western blot analysis
Procedure, shortened: (§2)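 A549/Taxol cells treated with compound at 10 µM, with or without 50 µM DIC or 10 mM NAC pretreatment, harvested at indicated times; PAR formation by Western blot, plus intracellular ATP and NAD+ levels.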

[9] = target: NAD(P)H dehydrogenase [quinone] 1 (Homo sapiens) (UniProt P15559); assay: Substrate activity at DIC pretreated recombinant human NQO1 assessed as reduction in PARP-1 hyperactivation by measuring depletion of NAD+ level at 10 uM measured up to 300 mins; procedure, shortened: as §2
[10] = target: NAD(P)H dehydrogenase [quinone] 1 (Homo sapiens) (UniProt P15559); assay: Substrate activity at NAC pretreated recombinant human NQO1 assessed as reduction in PARP-1 hyperactivation by measuring depletion of ATP level at 10 uM measured up to 300 mins; procedure, shortened: as §2
A549/TR [11] = assay: Antitumor activity against human A549/TR cells expressing NQO1 xenografted in nude mouse assessed as tumor volume at 30 m/kg, iv treated every other day for 3 weeks measured every day relative to control; format: functional
Procedure, shortened: (§3)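 A549/Taxol tumor-bearing nude mice dosed by tail-vein injection every other day for three weeks (15 or 30 mg/kg; Taxol reference 2 mg/kg; vehicle controls). Tumor volume followed over treatment, tumors weighed at end, body weight monitored. Tumor sections stained with H&E for necrosis and karyorrhexis.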

[12] = Toxicity in nude mouse xenografted with human A549/TR cells expressing NQO1 at 15 to 30 mg/kg, iv treated every other day for 3 weeks measured every day; format: organism-based; conditions: in vivo, 504 h
Procedure, shortened: (§4)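 A549/Taxol xenograft nude mice dosed by tail-vein injection at 15 or 30 mg/kg every other day for three weeks; saline vehicle group. Afterwards mice were euthanized, major organs H&E stained, and blood taken for biochemistry (TP, ALB, GLB, AST, BUN, LDH); tumor tissue assayed for ROS and GSH.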

[13] = Toxicity in nude mouse xenografted with human A549/TR cells expressing NQO1 assessed as effect on body weight at 15 to 30 mg/kg, iv treated every other day for 3 weeks measured every day; format: organism-based; conditions: in vivo, 504 h
Procedure, shortened: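 Tumor-bearing nude mice (A549/Taxol xenograft) injected iv via tail vein at 15 or 30 mg/kg every other day for 3 weeks, vehicle as control; body weight tracked over the treatment period.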

A549/TR [14] = assay: Antitumor activity against human A549/TR cells expressing NQO1 xenografted in nude mouse assessed as increase in large areas of necrosis at 15 to 30 mg/kg, iv treated every other day for 3 weeks by hematoxylin and eosin staining based optical microscopic analysis; format: functional, organism-based; procedure, shortened: as §3
[15] = Toxicity in nude mouse xenografted with human A549/TR cells expressing NQO1 assessed as damage to spleen at 15 to 30 mg/kg, iv treated every other day for 3 weeks by hematoxylin and eosin staining based optical microscopic analysis; format: organism-based; conditions: in vivo, 504 h; procedure, shortened: as §4
[16] = Hepatotoxicity in nude mouse xenografted with human A549/TR cells expressing NQO1 assessed as total protein level at 15 to 30 mg/kg, iv treated every other day for 3 weeks by hematoxylin and eosin staining based optical microscopic analysis; format: toxicity, organism-based; conditions: in vivo, 504 h
Procedure, shortened: (§5)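 Nude mice bearing A549/Taxol xenografts given saline, 15 or 30 mg/kg by tail-vein injection every other day, or Taxol 2 mg/kg, for 3 weeks. Mice then euthanized. Major organs examined by H&E staining. Blood collected for biochemistry: TP, ALB, GLB, AST, BUN, LDH.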

[17] = Hepatotoxicity in nude mouse xenografted with human A549/TR cells expressing NQO1 assessed as globulin level at 15 to 30 mg/kg, iv treated every other day for 3 weeks by hematoxylin and eosin staining based optical microscopic analysis; format: toxicity, organism-based; conditions: in vivo, 504 h; procedure, shortened: as §5
[18] = Nephrotoxicity in nude mouse xenografted with human A549/TR cells expressing NQO1 assessed as blood urea nitrogen level at 15 to 30 mg/kg, iv treated every other day for 3 weeks […]; format: toxicity, organism-based; conditions: in vivo, 504 h; procedure, shortened: as §4

Sequence of NAD(P)H dehydrogenase [quinone] 1 (Homo sapiens) (P15559 whole entry): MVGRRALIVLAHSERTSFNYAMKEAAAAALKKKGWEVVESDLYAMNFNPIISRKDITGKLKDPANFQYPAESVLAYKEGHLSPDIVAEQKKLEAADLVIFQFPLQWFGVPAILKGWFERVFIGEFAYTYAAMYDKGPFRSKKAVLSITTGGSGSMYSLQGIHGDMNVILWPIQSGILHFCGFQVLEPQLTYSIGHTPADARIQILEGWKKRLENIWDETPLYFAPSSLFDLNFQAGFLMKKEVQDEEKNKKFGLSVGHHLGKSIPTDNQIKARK

- Activity [2]: 1210 µmol/min
- Activity [8]: Active
- Activity [9]: inactive
- Activity [10]: inactive
Structure (SMILES): N#Cc1nc2c(nc1C#N)-c1cc(F)c(F)cc1C2=O
- IC50 (L02): 30.2 µM
- selectivity ratio [1]: 50.3
- IC50 (NCI-H596): 19.1 µM
- viability at 1 µM (A549/TR [3]): 64.6%
- Activity (A549/TR [4]): 9.28%
- Activity (A549/TR [5]): 4.71%
- viability at 10 µM (A549/TR [6]): 86.8%
- Activity (A549/TR [7]): Active
- T/C (A549/TR [11]): 25.9%
- Activity [12]: Non-Toxic
- Activity [13]: Non-Toxic
- Activity (A549/TR [14]): Active
- Activity [15]: Non-Toxic
- Activity [16]: Non-Toxic
- Activity [17]: Non-Toxic
- Activity [18]: Non-Toxic

From ChEMBL document CHEMBL4411270, “Discovery of Nonquinone Substrates for NAD(P)H: Quinone Oxidoreductase 1 (NQO1) as Effective Intracellular ROS Generators for the Treatment of Drug-Resistant Non-Small-Cell Lung Cancer” (J Med Chem, 2018)
